# Experimental data: ChEMBL document CHEMBL1770101, “Synthesis, anti-inflammatory activity and COX-1/COX-2 inhibition of novel substituted cyclic imides. Part 1: Molecular docking study” (Eur J Med Chem, 2011)
# What was measured:
# Rattus norvegicus [1] = assay: Antiinflammatory activity in ip dosed Sprague-Dawley rat assessed as inhibition of carrageenan-induced paw edema after 2 hrs by plethysmometer; assay type: functional
# How it was run: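 Male Sprague-Dawley rats (250 g), fasted at least 16 h with water available, six per group. Compounds dosed IP as 1 mL suspension in 0.5% methyl cellulose. Paw volume measured by water displacement plethysmometer before and after treatment. % inhibition = (1 − D/C) × 100 versus controls.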
# Rattus norvegicus [2] = assay: Antiinflammatory activity in Sprague-Dawley rat assessed as inhibition of carrageenan-induced paw edema at 100 mg/kg, ip after 2 hrs by plethysmometer; assay type: functional; conditions: route intraperitoneal
# How it was run: (§1)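 Male Sprague-Dawley rats (250 g), fasted at least 16 h with free access to water, six per group. Test compound given IP at 100 mg/kg as 1 mL suspension in 0.5% methyl cellulose.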
# [3] = molecular target: T1, Prostaglandin G/H synthase 1 (Ovis aries, UniProt P05979); assay: Inhibition of ovine COX1 after 5 mins by enzyme immunoassay
# T1 sequence (P05979 whole entry): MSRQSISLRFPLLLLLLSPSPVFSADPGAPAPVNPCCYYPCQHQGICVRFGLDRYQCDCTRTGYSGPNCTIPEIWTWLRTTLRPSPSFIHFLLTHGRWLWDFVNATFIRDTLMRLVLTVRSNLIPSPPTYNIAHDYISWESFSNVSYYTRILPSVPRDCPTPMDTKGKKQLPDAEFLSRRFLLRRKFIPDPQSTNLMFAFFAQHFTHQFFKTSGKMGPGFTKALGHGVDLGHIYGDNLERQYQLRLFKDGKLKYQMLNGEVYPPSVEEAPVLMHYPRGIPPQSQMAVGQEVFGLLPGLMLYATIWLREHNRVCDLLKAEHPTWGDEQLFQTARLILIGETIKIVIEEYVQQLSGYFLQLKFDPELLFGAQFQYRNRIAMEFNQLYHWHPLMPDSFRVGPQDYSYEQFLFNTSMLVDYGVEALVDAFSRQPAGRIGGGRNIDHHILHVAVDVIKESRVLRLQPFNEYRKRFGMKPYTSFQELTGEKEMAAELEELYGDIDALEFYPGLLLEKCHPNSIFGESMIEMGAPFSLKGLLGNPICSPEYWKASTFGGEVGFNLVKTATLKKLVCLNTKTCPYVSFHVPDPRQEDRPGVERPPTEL
# Rattus norvegicus [4] = assay: Antiinflammatory activity in Sprague-Dawley rat assessed as inhibition of carrageenan-induced paw edema at 100 mg/kg, ip after 1 hr by plethysmometer; assay type: functional; conditions: route intraperitoneal; how it was run: as §1
SMILES,ED50 (Rattus norvegicus [1]),inhibition in vivo at 100 mg/kg (Rattus norvegicus [2]),IC50 [3],inhibition in vivo at 100 mg/kg (Rattus norvegicus [4])
O=C1c2cccc3cccc(c23)C(=O)N1c1cc(Cl)c(Cl)c(Cl)c1,115 mg/kg,88%,> 100 µM,79%
COc1cc(N2C(=O)CCC2=O)cc(OC)c1OC,,40%,> 100 µM,20%
O=C1CCC(=O)N1c1cc(Cl)c(Cl)c(Cl)c1,,33%,> 100 µM,30%
COc1cc(N2C(=O)[C@H]3CC=CC[C@H]3C2=O)cc(OC)c1OC,,,> 100 µM,
O=C1[C@H]2CC=CC[C@H]2C(=O)N1c1cc(Cl)c(Cl)c(Cl)c1,,,> 100 µM,
COc1cc(N2C(=O)c3nccnc3C2=O)cc(OC)c1OC,123 mg/kg,84%,> 100 µM,72%
O=C1c2nccnc2C(=O)N1c1cc(Cl)c(Cl)c(Cl)c1,175 mg/kg,73%,> 100 µM,47%
COc1cc(N2C(=O)c3ccccc3C2=O)cc(OC)c1OC,185 mg/kg,67%,> 100 µM,43%
O=C1c2ccccc2C(=O)N1c1cc(Cl)c(Cl)c(Cl)c1,172 mg/kg,70%,> 100 µM,49%
COc1cc(N2C(=O)c3ccc([N+](=O)[O-])cc3C2=O)cc(OC)c1OC,105 mg/kg,94%,40 µM,87%
O=C1c2ccc([N+](=O)[O-])cc2C(=O)N1c1cc(Cl)c(Cl)c(Cl)c1,122 mg/kg,79%,36.1 µM,79%
COc1cc(N2C(=O)c3ccc(C)cc3C2=O)cc(OC)c1OC,107 mg/kg,94%,> 100 µM,84%
Cc1ccc2c(c1)C(=O)N(c1cc(Cl)c(Cl)c(Cl)c1)C2=O,183 mg/kg,65%,> 100 µM,36%
COc1cc(N2C(=O)c3ccc(C(C)(C)C)cc3C2=O)cc(OC)c1OC,146 mg/kg,89%,> 100 µM,60%
CC(C)(C)c1ccc2c(c1)C(=O)N(c1cc(Cl)c(Cl)c(Cl)c1)C2=O,195 mg/kg,60%,> 100 µM,35%
COc1cc(N2C(=O)c3cc(Cl)c(Cl)cc3C2=O)cc(OC)c1OC,186 mg/kg,80%,> 100 µM,59%
O=C1c2cc(Cl)c(Cl)cc2C(=O)N1c1cc(Cl)c(Cl)c(Cl)c1,187 mg/kg,65%,> 100 µM,75%
COc1cc(N2C(=O)c3c(Cl)c(Cl)c(Cl)c(Cl)c3C2=O)cc(OC)c1OC,212 mg/kg,53%,> 100 µM,
O=C1c2c(Cl)c(Cl)c(Cl)c(Cl)c2C(=O)N1c1cc(Cl)c(Cl)c(Cl)c1,229 mg/kg,45%,> 100 µM,44%
COc1cc(N2C(=O)c3c(Br)c(Br)c(Br)c(Br)c3C2=O)cc(OC)c1OC,213 mg/kg,55%,> 100 µM,42%
O=C1c2c(Br)c(Br)c(Br)c(Br)c2C(=O)N1c1cc(Cl)c(Cl)c(Cl)c1,,,> 100 µM,
COc1cc(N2C(=O)c3cccc4cccc(c34)C2=O)cc(OC)c1OC,117 mg/kg,91%,> 100 µM,86%
COc1cc(-n2c(=O)c3ccccc3c3ccccc3c2=O)cc(OC)c1OC,120 mg/kg,84%,> 100 µM,86%
O=c1c2ccccc2c2ccccc2c(=O)n1-c1cc(Cl)c(Cl)c(Cl)c1,150 mg/kg,72%,> 100 µM,75%
COc1cc(N2C(=O)C3C(C2=O)C2(Cl)C(Cl)=C(Cl)C3(Cl)C2(Cl)Cl)cc(OC)c1OC (stereo not drawn),,34%,> 100 µM,36%
O=C1C2C(C(=O)N1c1cc(Cl)c(Cl)c(Cl)c1)C1(Cl)C(Cl)=C(Cl)C2(Cl)C1(Cl)Cl (stereo not drawn),,37%,> 100 µM,23%
O=C(O)Cc1ccccc1Nc1c(Cl)cccc1Cl [DICLOFENAC],114 mg/kg,89%,,88%
